Source: ChEMBL document CHEMBL1165950, “Design and synthesis of new potent anticancer pyrazoles with high FLT3 kinase inhibitory selectivity” (Bioorg Med Chem, 2010)

Legend:
Format in all cases: functional
[1] = system: SF-539; assay: Cytotoxicity against human SF539 cells assessed as cell growth at 0.01 uM after 48 hrs by sulforhodamine B assay; details: SF-539, 48 h, read-out: Activity
[2] = system: UACC-62; assay: Cytotoxicity against human UACC62 cells assessed as cell growth at 0.001 uM after 48 hrs by sulforhodamine B assay; details: UACC-62, 48 h, read-out: Activity
[3] = system: HCC 2998; assay: Cytotoxicity against human HCC2998 cells assessed as cell growth at 0.001 uM after 48 hrs by sulforhodamine B assay; details: HCC 2998, 48 h, read-out: Activity
[4] = system: NCI-H23; assay: Cytotoxicity against human NCI-H23 cells assessed as cell growth at 100 nM after 48 hrs by sulforhodamine B assay; details: NCI-H23, 48 h, read-out: Activity
[5] = system: NCI-H460; assay: Growth inhibition of human NCI-H460 cells after 48 hrs by sulforhodamine B assay; details: NCI-H460, 48 h
Outline: (§1)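 NCI 60-cell screen, five-dose mode. Cells grown in RPMI 1640 with 5% FBS and 2 mM L-glutamine and plated at 5000-40,000 cells/well according to doubling time. After 24 h preincubation, a Tz plate was TCA-fixed. Five concentrations (10-fold or 1/2 log dilutions) were applied for 48 h at 37 °C. SRB staining read at 515 nm. IC50 taken from [(Ti-Tz)/(C-Tz)]×100 = 50.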

[6] = system: CAKI-1; assay: Cytotoxicity against human Caki1 cells assessed as cell growth at 0.001 uM after 48 hrs by sulforhodamine B assay; details: CAKI-1, 48 h, read-out: Activity
[7] = system: SF-295; assay: Cytotoxicity against human SF295 cells assessed as cell growth at 10 uM; details: read-out: Activity
Outline: (§2)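 NCI-60 screen: cells grown in RPMI 1640 with 5% FBS and 2 mM L-glutamine, plated at 5000–40,000 cells/well according to doubling time, and preincubated 24 h at 37 °C, 5% CO2. The single 10 µM dose (DMSO stock) was added, then incubated 48 h. Cells were TCA-fixed and stained with 0.4% SRB, read at 515 nm, and growth % calculated against time-zero and control plates.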

[8] = system: COLO 205; assay: Cytotoxicity against human COLO205 cells assessed as cell growth at 0.01 uM after 48 hrs by sulforhodamine B assay; details: COLO 205, 48 h, read-out: Activity
Outline: (§3)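 NCI-60 five-dose screen. Cells were grown in RPMI 1640 with 5% FBS and 2 mM L-glutamine, plated at 5000–40,000 cells/well and preincubated for 24 h. Time-zero plates were TCA-fixed. DMSO-solubilized drug was added at five concentrations (10-fold or ½-log serial dilutions) for 48 h at 37 °C, 5% CO2. Cells were TCA-fixed, stained with 0.4% SRB and read at 515 nm. Percent growth used time-zero, control and test absorbances.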

[9] = system: NCI-H322M; assay: Cytotoxicity against human NCI-H322M cells assessed as cell growth at 10 uM after 48 hrs by sulforhodamine B assay; details: read-out: Activity
[10] = system: SF-539; assay: Cytotoxicity against human SF539 cells assessed as cell growth at 1 uM after 48 hrs by sulforhodamine B assay; details: SF-539, 48 h, read-out: Activity
[11] = system: MDA-MB-468; assay: Cytotoxicity against human MDA-MB-468 cells assessed as cell growth at 0.01 uM after 48 hrs by sulforhodamine B assay; details: MDA-MB-468, 48 h, read-out: Activity
[12] = system: HOP-62; assay: Cytotoxicity against human HOP62 cells assessed as cell growth at 0.001 uM after 48 hrs by sulforhodamine B assay; details: HOP-62, 48 h, read-out: Activity
[13] = system: HCT-116; assay: Cytotoxicity against human HCT116 cells assessed as cell growth at 0.01 uM after 48 hrs by sulforhodamine B assay; details: HCT-116, 48 h, read-out: Activity
[14] = system: HOP-62; assay: Cytotoxicity against human HOP62 cells assessed as cell growth at 10 uM after 48 hrs by sulforhodamine B assay; details: HOP-62, 48 h, read-out: Activity
[15] = system: SNB-19; assay: Cytotoxicity against human SNB19 cells assessed as cell growth at 10 uM; details: read-out: Activity; outline: as §2
[16] = system: A549; assay: Cytotoxicity against human A549 cells assessed as cell growth at 100 nM after 48 hrs by sulforhodamine B assay; details: A549, 48 h, read-out: Activity; outline: as §3
[17] = system: NCI/ADR-RES; assay: Cytotoxicity against human NCI/ADR-RES cells assessed as cell growth at 1 uM after 48 hrs by sulforhodamine B assay; details: read-out: Activity
[18] = system: KM12; assay: Cytotoxicity against human KM12 cells assessed as cell growth at 10 uM after 48 hrs by sulforhodamine B assay; details: KM12, 48 h, read-out: Activity
[19] = system: BT-549; assay: Cytotoxicity against human BT549 cells assessed as cell growth at 100 nM after 48 hrs by sulforhodamine B assay; details: BT-549, 48 h, read-out: Activity; outline: as §3
[20] = system: NCI/ADR-RES; assay: Cytotoxicity against human NCI/ADR-RES cells assessed as cell growth at 100 nM after 48 hrs by sulforhodamine B assay; details: read-out: Activity
[21] = system: LOX IMVI; assay: Cytotoxicity against human LOXIMVI cells assessed as cell growth at 10 uM after 48 hrs by sulforhodamine B assay; details: read-out: Activity
[22] = system: T47D; assay: Cytotoxicity against human T47D cells assessed as cell growth at 10 uM after 48 hrs by sulforhodamine B assay; details: read-out: Activity
[23] = Cytotoxicity against human Hs 578T cells assessed as cell growth at 100 nM after 48 hrs by sulforhodamine B assay; details: read-out: Activity
[24] = system: HT-29; assay: Growth inhibition of human HT-29 cells after 48 hrs by sulforhodamine B assay; details: HT-29, 48 h; outline: as §1
[25] = system: IGROV-1; assay: Cytotoxicity against human IGROV1 cells assessed as cell growth at 0.01 uM after 48 hrs by sulforhodamine B assay; details: IGROV-1, 48 h, read-out: Activity
[26] = system: OVCAR-3; assay: Growth inhibition of human OVCAR-3 cells after 48 hrs by sulforhodamine B assay; details: OVCAR-3, 48 h; outline: as §1
[27] = system: HT-29; assay: Cytotoxicity against human HT-29 cells assessed as cell growth at 10 uM after 48 hrs by sulforhodamine B assay; details: HT-29, 48 h, read-out: Activity
[28] = system: MCF7; assay: Cytotoxicity against human MCF7 cells assessed as cell growth at 0.01 uM after 48 hrs by sulforhodamine B assay; details: MCF7, 48 h, read-out: Activity
[29] = system: SN12C; assay: Cytotoxicity against human SN12C cells assessed as cell growth at 10 uM after 48 hrs by sulforhodamine B assay; details: read-out: Activity
[30] = system: NCI-H522; assay: Cytotoxicity against human NCI-H522 cells assessed as cell growth at 10 uM after 48 hrs by sulforhodamine B assay; details: NCI-H522, 48 h, read-out: Activity
[31] = system: SK-MEL-2; assay: Cytotoxicity against human SK-MEL-2 cells assessed as cell growth at 0.001 uM after 48 hrs by sulforhodamine B assay; details: SK-MEL-2, 48 h, read-out: Activity
[32] = system: A498; assay: Cytotoxicity against human A498 cells assessed as cell growth at 1 uM after 48 hrs by sulforhodamine B assay; details: A498, 48 h, read-out: Activity; outline: as §3
[33] = read-out: LC50 (the source's name)

With `Cc1cc(O)cc(-c2nn(CC#N)cc2-c2ccnc(-c3ccc(Oc4ccccc4)cc3)c2)c1` as the molecule, how does the growth at 0.01 µM [1] read?
The growth at 0.01 µM was 88%.

What about the growth at 0.001 µM [2] of the same molecule?
The growth at 0.001 µM was 92%.

What about the growth at 0.001 µM [3] of the same molecule?
Its growth at 0.001 µM is 96%.

And the growth at 0.1 µM [4]?
The growth at 0.1 µM was 96%.

What about the GI50 [5] of the same molecule?
The GI50 was 1.87 µM.

And the TGI [5]?
Its TGI is 3.58 µM.

And the CC50 [5, 33]?
Its CC50 is 6.85 µM.

And the growth at 0.001 µM [6]?
Its growth at 0.001 µM is 101%.

What about the growth at 10 µM [7] of the same molecule?
Its growth at 10 µM is 77.7%.

And the growth at 0.01 µM [8]?
The growth at 0.01 µM was 99%.

What about the growth at 10 µM [9] of the same molecule?
The growth at 10 µM was -89%.

What about the growth at 1 µM [10] of the same molecule?
The growth at 1 µM was 13%.

What about the growth at 0.01 µM [11] of the same molecule?
Its growth at 0.01 µM is 85%.

What about the growth at 0.001 µM [12] of the same molecule?
Its growth at 0.001 µM is 93%.

And the growth at 0.01 µM [13]?
Its growth at 0.01 µM is 94%.

And the growth at 10 µM [14]?
Its growth at 10 µM is -93%.

And the growth at 10 µM [15]?
The growth at 10 µM was 72.8%.

And the growth at 0.1 µM [16]?
The growth at 0.1 µM was 87%.

What about the growth at 1 µM [17] of the same molecule?
Its growth at 1 µM is -50%.

And the growth at 10 µM [18]?
The growth at 10 µM was -100%.

And the growth at 0.1 µM [19]?
Its growth at 0.1 µM is 84%.

What about the growth at 0.1 µM [20] of the same molecule?
Its growth at 0.1 µM is 95%.

What about the growth at 10 µM [21] of the same molecule?
Its growth at 10 µM is -86%.

And the growth at 10 µM [22]?
Its growth at 10 µM is -67%.

And the growth at 0.1 µM [23]?
Its growth at 0.1 µM is 82%.

What about the GI50 [24] of the same molecule?
The GI50 was 1.83 µM.

And the TGI [24]?
Its TGI is 3.84 µM.

And the CC50 [24, 33]?
Its CC50 is 8.06 µM.

What about the growth at 0.01 µM [25] of the same molecule?
Its growth at 0.01 µM is 83%.

What about the GI50 [26] of the same molecule?
Its GI50 is 1.88 µM.

And the TGI [26]?
Its TGI is 3.95 µM.

And the CC50 [26, 33]?
Its CC50 is 8.29 µM.

What about the growth at 10 µM [27] of the same molecule?
The growth at 10 µM was -89%.

And the growth at 0.01 µM [28]?
Its growth at 0.01 µM is 92%.

What about the growth at 10 µM [29] of the same molecule?
The growth at 10 µM was -87%.

And the growth at 10 µM [30]?
The growth at 10 µM was -93%.

What about the growth at 0.001 µM [31] of the same molecule?
The growth at 0.001 µM was 91%.

What about the growth at 1 µM [32] of the same molecule?
The growth at 1 µM was 26%.
